Results published in PubChem BioAssay AID588749 (Vanderbilt Specialized Chemistry Center, 2011).
The source made the active and inactive calls.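 The calls were made as follows: active = a clear dose-dependent calcium response in rat M1 cells, with a fitted half-maximal potency; inactive = the rest.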

Target: Muscarinic acetylcholine receptor M1 (Rattus norvegicus) (UniProt P08482)
Assay: rat M1 positive allosteric modulation, dose response, counter-screen for M4 PAM project, CHO cells, calcium fluorescence (AID 588749)
Settings: Fluo-4 calcium fluorescence
Method in brief: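 Assay system: rat M1 CHO cells; measure: % max ACh response and EC50; probe or stimulus: acetylcholine at EC20, followed by acetylcholine at EC80; schedule: 144 s compound pre-incubation, 37 °C; detection: Fluo-4 calcium flux fluorescence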

Sequence of Muscarinic acetylcholine receptor M1 (Rattus norvegicus) (P08482 whole entry, looked up): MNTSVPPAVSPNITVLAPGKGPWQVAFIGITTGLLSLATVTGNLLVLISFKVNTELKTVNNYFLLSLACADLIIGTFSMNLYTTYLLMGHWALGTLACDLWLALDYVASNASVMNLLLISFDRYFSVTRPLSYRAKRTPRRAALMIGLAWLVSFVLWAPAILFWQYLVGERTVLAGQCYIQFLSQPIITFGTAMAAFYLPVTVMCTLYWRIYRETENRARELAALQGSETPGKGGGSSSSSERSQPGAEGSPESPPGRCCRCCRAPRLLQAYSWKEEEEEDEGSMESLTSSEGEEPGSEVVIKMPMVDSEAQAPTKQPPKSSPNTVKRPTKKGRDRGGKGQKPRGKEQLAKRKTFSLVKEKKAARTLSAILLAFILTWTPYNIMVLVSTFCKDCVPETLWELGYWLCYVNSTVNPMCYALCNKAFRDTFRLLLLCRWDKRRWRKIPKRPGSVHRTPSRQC

SMILES: Cc1nc2sc(C(=O)NCc3ccc4c(c3)OCO4)c(N)c2c(C)c1Cl
- percent of ACh max response (at 36.8 µM (top of the series)): inactive

SMILES: Cc1nc2sc(C(=O)NC3CC3)c(N)c2c(C)c1Cl
- EC50: 943 nM

SMILES: Cc1nc2sc(C(=O)NCCc3ccncc3)c(N)c2c(C)c1Cl
- percent of ACh max response (at 30 µM (top of the series)): inactive

SMILES: Cc1nc2sc(C(=O)NCc3ccccc3)c(N)c2c(C)c1Cl
- percent of ACh max response (at 37.4 µM (top of the series)): inactive

SMILES: Cc1nc2sc(C(=O)NCc3ccncn3)c(N)c2c(C)c1Cl
- percent of ACh max response (at 30 µM (top of the series)): inactive

SMILES: Cc1nc2sc(C(=O)NCc3nccs3)c(N)c2c(C)c1Cl
- percent of ACh max response (at 30 µM (top of the series)): inactive

SMILES: Cc1nc2sc(C(=O)NCc3cccc(F)c3F)c(N)c2c(C)c1Cl
- percent of ACh max response (at 30 µM (top of the series)): inactive

SMILES: Cc1nc2sc(C(=O)NCc3ccncc3)c(N)c2c(C)c1Cl
- percent of ACh max response (at 45.3 µM (top of the series)): inactive

SMILES: Cc1nc2sc(C(=O)NCc3cccnc3)c(N)c2c(C)c1Cl
- percent of ACh max response (at 45.3 µM (top of the series)): inactive
